The list is not random: actives were taken first. Their share in the collection is about 3.1%.
PHOSPHO1 inh – blocks human PHOSPHO1 phosphatase activity. Q8TCT1. recombinant PHOSPHO1, absorbance phosphatase assay. inhibition, % at 13.3 µM. 290,000 tested, 1.1% active. AID 1565; in the data active = inhibition above about 60%
Target sequence (Q8TCT1 whole entry, looked up): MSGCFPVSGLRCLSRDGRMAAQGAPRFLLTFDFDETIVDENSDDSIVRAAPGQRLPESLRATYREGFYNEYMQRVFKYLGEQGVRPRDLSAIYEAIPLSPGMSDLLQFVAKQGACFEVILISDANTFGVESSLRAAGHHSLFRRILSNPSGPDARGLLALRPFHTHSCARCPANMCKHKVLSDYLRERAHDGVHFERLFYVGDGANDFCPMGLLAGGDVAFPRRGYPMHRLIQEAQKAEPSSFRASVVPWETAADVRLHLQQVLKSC
VIM-2 inh – blocks Pseudomonas aeruginosa VIM-2 metallo-beta-lactamase | purified VIM-2, nitrocefin hydrolysis, epi-absorbance fluorescence | inhibition, % at 5.6 µM | 290,000 tested, 0.89% active;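 active = inhibition above the mean of all tested compounds plus 3 SD, cutoff set per screening run, cut at about 7.5% in these data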;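 also: red hydrolysis product quenches plate fluorescence so inhibitors raise well fluorescence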
IMP-1 inhibitor – inhibitors of Pseudomonas aeruginosa IMP-1 metallo-beta-lactamase; 290,000 tested, 0.45% active; AID 1556; purified IMP-1, nitrocefin hydrolysis, epi-absorbance fluorescence; inhibition, % at 5.6 µM;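 active = inhibition above the mean plus 3 SD of all compounds in the same screening run, cut at about 4.5% in these data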
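System: Purified IMP-1 | Read-out basis: Percent enzyme inhibition | Controls: IMP-1 with DMSO as 0%, enzyme-free DMSO as 100% | Replicates: One well per compound | Doses: 5.6 µM nominal single concentration | Detection: Epi-absorbance fluorescence, 480 nm excitation, 530 nm emission | Incubation: 25 °C, 15 min preincubation, 25 min reaction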
NS3 helicase inh – blocks Hepatitis C virus NS3 helicase unwinding | NS3 helicase DNA unwinding, Cy5 molecular beacon fluorescence | inhibition, % at 10.9 µM | 290,000 tested, 0.56% active;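 active = inhibition above the mean of all tested compounds plus 3 SD, set per campaign, cut at about 35% in these data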
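Measured by: Cy5 fluorescence, 0 and 60 min reads / Assay system: NS3 helicase fragment of HCV / Control set: low DMSO, high thioflavine S at 110 µM / Times: 1 h reaction at 25 °C, ATP-initiated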
HCV core dimer – blocks dimerization of HCV core protein; inhibition, % at 5 µM; TR-FRET GST/Flag-core106 dimerization, 1536-well; 300,000 tested, 0.33% active; AID 1899;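 active = inhibition above the mean of all tested compounds plus 3 SD, set per screening campaign, cut at about 45% in these data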
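System – GST-tagged and Flag-tagged HCV core protein residues 1-106 · Repeats – one well for each compound · Technique – TR-FRET 671 and 617 nm emission · Doses – one concentration, 5 µM, in 0.5% DMSO · Times – 4 h, 22.5 °C incubation · Also added – Eu donor and XL665 acceptor anti-tag antibodies · Measure – percent inhibition of core106 dimerization signal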
UBC9 SUMO inh – blocks human SUMOylation mediated by UBC9. P63279. HTRF SUMOylation assay, SAE1/SAE2 + UBC9, in vitro. AID 2006. 290,000 tested, 0.36% active. inhibition, % at 35 µM; in the data active = inhibition above about 50%, passing the limit was not always enough
Target sequence (P63279 whole entry, looked up): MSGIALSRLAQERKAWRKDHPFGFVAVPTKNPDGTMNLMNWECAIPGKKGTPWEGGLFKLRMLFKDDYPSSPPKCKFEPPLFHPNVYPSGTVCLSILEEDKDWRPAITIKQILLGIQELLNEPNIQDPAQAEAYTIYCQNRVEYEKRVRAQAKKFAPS
Large screens that a line does not name were inactive.

N#Cc1nnn(-c2ccc(Cl)cc2)c1N	none
CCc1cc(C(=O)NNC(=S)Nc2cccc(C)c2)cs1	none
Cc1ccc(Cl)cc1NC(=S)N(Cc1ccccc1)Cc1cccnc1	none
COc1ccc(CCNC(=O)C(=O)NCC2OCCN2S(=O)(=O)c2cccs2)cc1 (stereo unspecified)	none
Cc1ccc2cc(C#N)c(NCc3ccccc3)nc2c1	HCV core dimer 48.3
C=CCNC(=S)NNC(=O)c1ccc(OC(C)C)cc1	PHOSPHO1 inh 71.5
COC(=O)c1cc(C(=O)OC)cc(N2C(=O)CC(NNC(=O)c3ccccc3Cl)C2=O)c1 (stereo unspecified)	VIM-2 inh 9.6
N#Cc1c(NC(=O)CSc2nnc(-c3ccco3)n2-c2ccccc2)sc2c1CCC2	HCV core dimer 64.1
Cc1cc(NC(=O)COC(=O)c2ccccc2[N+](=O)[O-])no1	none
CCn1c(Cn2nnc(-c3ccccc3)n2)nnc1SCC(=O)Nc1ccc(C(C)=O)cc1	none
O=C(Cc1ccccc1)Nc1nc(=O)c2ccccc2s1	VIM-2 inh 11.0
CC(C)CNC(=O)CCc1nc(-c2ccccc2)no1	none
N#Cc1sc2nc3c(c(-c4ccco4)c2c1N)CCCC3	PHOSPHO1 inh 81
CC1CCCN(C(=O)c2cc3c(=O)n4ccccc4nc3s2)C1 (stereo unspecified)	none
CCCN1CCc2c(sc(NC(=O)c3ccc(S(=O)(=O)N(C)c4ccccc4)cc3)c2C(=O)NC)C1	IMP-1 inhibitor 9.6
CCCCNC(=O)c1ccc(Cn2c(=S)[nH]c3c([nH]c4ccc(OC)cc43)c2=O)cc1	UBC9 SUMO inh 53
O=C(CSc1nnc(NC(=O)c2cccc(Cl)c2)s1)NCC1CCCO1 (stereo unspecified)	VIM-2 inh 8.6
Cc1ccc(N2CCN(C(=O)NC3CCCCC3)CC2C)cc1 (stereo unspecified)	none
COc1ccc(C)cc1NC(=O)CN1C(=O)COc2ccc(S(=O)(=O)N3CCOCC3)cc21	none (no result: UBC9 SUMO inh)
CCNC(=O)COC(=O)CCC(=O)c1ccc(F)cc1	none
COc1ccc(/C=N/NC(=O)COc2ccc(Cl)cc2Cl)cc1Cn1nc(C)cc1C	none
CO/N=C/CC(=O)c1ccc([N+](=O)[O-])c(CS(=O)(=O)c2ccc(Cl)cc2)c1	none (no result: PHOSPHO1 inh)
CC1CCN(Cc2cc(=O)oc3ccc4ccccc4c23)CC1	none
CCCCn1c(SCC(=O)N2CCC(C)CC2)nc2ccsc2c1=O	none
CC1=NN(c2ccc(S(=O)(=O)O)cc2C)C(=O)C1	UBC9 SUMO inh 83.9
CCCC(=O)N(c1ccc2oc(=O)sc2c1)S(=O)(=O)c1cccs1	PHOSPHO1 inh 95
COc1ccccc1C(=O)NNC(=O)c1ccccc1F	IMP-1 inhibitor 8.6
CCOC(=O)c1cc2c(=O)n3ccccc3nc2n(CCOC)c1=NC(=O)c1ccncc1	VIM-2 inh 13
Cc1cnc(N)c2c(=O)oc3ccccc3c12	VIM-2 inh 8.4
Cc1ccc(-n2c(Cc3cccn3C)nnc2SCC(N)=O)cc1	none
COc1ccc2c(Cl)c(C(=O)NC3CCS(=O)(=O)C3)sc2c1 (stereo unspecified)	none
Cc1ccc(S(=O)(=O)NCC(=O)NCCc2c[nH]c3ccccc23)cc1C	none
Cc1c(C)n2c(SCC(=O)N3CCCCCC3)nnc2[nH]c1=O	none (no result: PHOSPHO1 inh, VIM-2 inh, IMP-1 inhibitor, NS3 helicase inh, UBC9 SUMO inh)
COC(=O)c1ccc(NC(=O)C2CCN(C(=O)c3cc(OC)c(OC)c(OC)c3)CC2)cc1	PHOSPHO1 inh 106
CCOC(=O)CC1COCCN1C(=O)CCc1nnc(-c2ccsc2)o1 (stereo unspecified)	none
Cc1ccc(NC(=O)C(=O)NCCCN2CC(C(=O)O)CC2=O)cc1 (stereo unspecified)	none
COc1cc(OC)nc(Oc2cccc(Cl)c2C)n1	none (no result: PHOSPHO1 inh, VIM-2 inh, IMP-1 inhibitor, NS3 helicase inh, UBC9 SUMO inh)
Nc1nc(SCC(=O)N2N=C(c3ccc(Cl)cc3)CC2c2ccco2)n[nH]1 (stereo unspecified)	VIM-2 inh 11
CC(=O)C(Sc1nn(C)c(=S)s1)C(=O)Nc1ccccc1 (stereo unspecified)	PHOSPHO1 inh 97.5
COC(=O)Oc1nsnc1N1CCOCC1	PHOSPHO1 inh 92
